Test [1] deals with Neutrophil. Put plainly: Induction of apoptosis in human neutrophils assessed as necrotic cells at 3 uM after 6 hrs by annexin V/propidium iodide staining based flow cytometric analysis. Type of test: functional. In a few lines: (§1)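 Neutrophils isolated from peripheral blood of healthy volunteers (>96% purity), resuspended at 5 × 10^6/mL in IMDM with penicillin, streptomycin and 0.1% w/v BSA. Compounds from 50 mM DMSO stocks (final DMSO 0.04–0.12%) were added just before cells, in duplicate, at 37 °C, 5% CO2. Cells were stained with annexin V in Ca-containing HBSS on ice for 10 min in the dark, PI was added, and cells were analysed by flow cytometry. Diff-Quick morphology confirmed results.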

Test [2] deals with Neutrophil. Put plainly: Induction of apoptosis in human neutrophils assessed as pre-necrotic cells at 3 uM after 6 hrs by annexin V/propidium iodide staining based flow cytometric analysis in presence of PTIO. Type of test: functional, cell-based. The essentials:
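Healthy-volunteer neutrophils (>96% pure) at 5 × 10^6/mL in IMDM with 0.1% BSA and penicillin/streptomycin, 37 °C, 5% CO2, in duplicate. Co-incubated with the NO scavenger PTIO, made directly in IMDM. Final DMSO 0.04–0.12%. Cells stained with annexin V (1/500 in CaCl2–HBSS binding buffer) 10 min on ice in the dark, then PI added before flow cytometry.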
For orientation: A flow cytometer gives signals particle by particle.

The test system of test [3] is Neutrophil. Put plainly: Induction of apoptosis in human neutrophils assessed as pre-necrotic cells at 3 to 10 uM after 6 hrs by annexin V/propidium iodide staining based flow cytometric analysis in presence of L-NAME. Type of test: functional, cell-based. In a few lines:
(§2)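 Human blood neutrophils at 5 × 10^6/mL in IMDM/0.1% BSA with antibiotics were pre-incubated for 15 min with L-NAME (prepared in IMDM) or with ODQ (10 μM; from a 10 mM stock in 0.01% NaOH). Test compounds were then added from DMSO stocks and cells cultured in duplicate at 37 °C, 5% CO2. Apoptosis was read by annexin V/PI flow cytometry.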

Test [4] deals with Neutrophil. Put plainly: Induction of apoptosis in human neutrophils assessed as pre-necrotic cells after 6 hrs by annexin V/propidium iodide staining based flow cytometric analysis. Type of test: functional, cell-based. In a few lines:
as §1

Test [5] relates to Neutrophil. Put plainly: Induction of apoptosis in human neutrophils assessed as viable cells at 3 uM after 6 hrs by annexin V/propidium iodide staining based flow cytometric analysis. Type of test: functional. The conditions noted are these: read-out: Activity. In a few lines: as §1
Test [6] has as its system Neutrophil. Briefly: Induction of apoptosis in human neutrophils assessed as pre-necrotic cells at 3 uM after 6 hrs by annexin V/propidium iodide staining based flow cytometric analysis. Type of test: functional. The essentials:
as §1

Test [7] has as its system Neutrophil. Briefly: Induction of apoptosis in human neutrophils assessed as pre-necrotic cells at 3 to 10 uM after 6 hrs by annexin V/propidium iodide staining based flow cytometric analysis in presence of ODQ. Type of test: functional, cell-based. In a few lines: as §2
Test [8] concerns Neutrophil. Briefly: Induction of apoptosis in human neutrophils assessed as cellular shrinkage and nuclear pyknosis at 3 uM after 6 hrs by light microscopy analysis. Type of test: functional, cell-based. The essentials:
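Neutrophils isolated from healthy volunteers' citrated blood by dextran sedimentation and a density gradient (granulocytes at the 70:81 boundary, >96% pure). Cells at 5 × 10^6/mL in IMDM with penicillin/streptomycin and 0.1% BSA, 37 °C, 5% CO2, treated in duplicate. Final DMSO 0.04–0.12%. Cells cytocentrifuged, methanol-fixed 2 min, Diff-Quick stained, and scored for apoptotic morphology at 40× and 100×.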

In test [9] the test system is Neutrophil. Put plainly: Induction of apoptosis in human neutrophils at 10 uM by annexin V/propidium iodide staining based flow cytometric analysis. Type of test: functional, cell-based. The conditions noted are these: TDE = time-dependent effect. In a few lines:
as §1

Test [10] relates to Neutrophil. Briefly: Induction of apoptosis in human neutrophils assessed as apoptotic cells at 3 uM after 6 hrs by annexin V/propidium iodide staining based flow cytometric analysis. Type of test: functional. In a few lines: as §1
Test [11] relates to Neutrophil. Briefly: Induction of apoptosis in human neutrophils assessed as secondary necrosis at 10 uM after 8 hrs by annexin V/propidium iodide staining based flow cytometric analysis.

Active and inactive are the calls of the source. No cut-off for these calls is given here.

`CC[C@H](CO)Nc1nc(NCc2ccc(OCCCO[N+](=O)[O-])cc2)c2ncn(C(C)C)c2n1`: the Activity with Neutrophil [1] was 0.63%; with Neutrophil [4] it was “Dose-dependent effect”; in the test with Neutrophil [6] it was 0.017%; in the test on Neutrophil [9], “tde”; in the test with Neutrophil [10], 86.9%. In the test on Neutrophil [2], the result was inactive. Besides, the outcome with Neutrophil [3], in the test on Neutrophil [7], in the test with Neutrophil [8] and with Neutrophil [11] was Active. Also, the viability at 3 µM in the test on Neutrophil [5] is 12.5%.
Turning to `CN1C(=O)[C@]23CC4=CC=C[C@H](O)[C@H]4N2C(=O)[C@@]1(CO)SS3`, in the test on Neutrophil [2], the result was Active.
As to `CC[C@H](CO)Nc1nc(NCc2ccc(OCCCOC)cc2)c2ncn(C(C)C)c2n1`, the result with Neutrophil [3] and in the test with Neutrophil [7] was Active. The Activity entry with Neutrophil [4] was “Dose-dependent effect”.
With `CC[C@H](COC(=O)CCCO[N+](=O)[O-])Nc1nc(NCc2ccccc2)c2ncn(C(C)C)c2n1`, the result in the test on Neutrophil [3], in the test with Neutrophil [7] and with Neutrophil [11] was Active. Moreover, the values for the Activity entry in the test on Neutrophil [4] and in the test on Neutrophil [9] were “Dose-dependent effect” and “tde”, respectively.
For the molecule `CC[C@H](CO)Nc1nc(NCc2ccc(OCc3no[n+]([O-])c3C(N)=O)cc2)c2ncn(C(C)C)c2n1`, the outcome with Neutrophil [3], with Neutrophil [7] and in the test with Neutrophil [11] was Active. In addition, the Activity result with Neutrophil [4] is “Dose-dependent effect”; with Neutrophil [9], “tde”.
Regarding `CC[C@H](CO)Nc1nc(NCc2ccc(OCc3nonc3C(N)=O)cc2)c2ncn(C(C)C)c2n1`, the Activity entry in the test with Neutrophil [4] was “Dose-dependent effect”.
As for `CC[C@H](CO)Nc1nc(NCc2ccccc2)c2ncn(C(C)C)c2n1` [SELICICLIB], the Activity with Neutrophil [1] is 0.386%; with Neutrophil [6], 0.033%; with Neutrophil [9] it was “tde”; in the test on Neutrophil [10] it was 6.98%. Moreover, the outcome with Neutrophil [2], with Neutrophil [3], in the test with Neutrophil [7], with Neutrophil [8] and with Neutrophil [11] was Active. For the same molecule, in the test with Neutrophil [5], the viability at 3 µM was found to be 92.6%.
